Measurements as given in ChEMBL document CHEMBL1148970, “New acylated iridoid glucosides from Vitex altissima” (J Nat Prod, 2004).
Activity calls are given as the source filed them. No cut-off for these calls is given here.

Assays:
[1] = molecular target: T1, Polyunsaturated fatty acid 5-lipoxygenase (Homo sapiens) (UniProt P09917); test: Inhibition of 5-lipoxygenase activity at 1000 uM by ferric-xylenol orange peroxide assay relative to control
T1 sequence (whole entry): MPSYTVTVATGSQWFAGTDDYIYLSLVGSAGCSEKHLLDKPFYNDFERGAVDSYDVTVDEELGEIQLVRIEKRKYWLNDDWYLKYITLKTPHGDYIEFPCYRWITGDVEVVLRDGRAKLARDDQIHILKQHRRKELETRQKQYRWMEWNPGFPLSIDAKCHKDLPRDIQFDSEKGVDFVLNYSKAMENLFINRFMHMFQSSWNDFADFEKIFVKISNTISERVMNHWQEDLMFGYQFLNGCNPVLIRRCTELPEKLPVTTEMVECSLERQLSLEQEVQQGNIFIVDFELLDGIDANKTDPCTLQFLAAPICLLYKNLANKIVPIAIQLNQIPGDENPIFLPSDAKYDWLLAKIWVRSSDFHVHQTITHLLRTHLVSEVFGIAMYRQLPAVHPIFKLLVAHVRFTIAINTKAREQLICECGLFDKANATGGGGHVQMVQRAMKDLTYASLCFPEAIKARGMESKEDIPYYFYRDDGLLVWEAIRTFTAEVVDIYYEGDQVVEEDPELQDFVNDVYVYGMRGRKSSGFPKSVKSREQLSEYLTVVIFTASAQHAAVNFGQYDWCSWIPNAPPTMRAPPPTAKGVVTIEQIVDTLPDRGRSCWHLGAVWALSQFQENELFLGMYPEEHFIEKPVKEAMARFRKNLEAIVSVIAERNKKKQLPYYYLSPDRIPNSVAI
In short: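 Modified ferric-xylenol orange peroxide assay. 5-Lipoxygenase with test substance and linoleic acid (80 mM) in 50 mM phosphate pH 6.3 was incubated 5 min. Ferric-xylenol orange reagent in perchloric acid was then added and A585 read 2 min later. Percent inhibition is relative to the control. Triplicates averaged.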

[2] = tested on: Rattus norvegicus; test: Antiinflammatory activity against carrageenan-induced paw edema in Wistar rat at 200 mg/kg, po administered 1 hr before inflammation induction measured after 3 hrs of carrageenan challenge relative to control; type: functional
In short: (§1)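 Wistar rats of either sex, 180-220 g, groups of six. Test material suspended in 1% Tween-80 and given orally 1 h before 0.1 mL of 1% w/v carrageenan in saline was injected subplantar into the left hind paw. Vehicle controls received 1% Tween-80 at 10 mL/kg. Paw volume was read by plethysmometer at 0 and 3 h. Percent inhibition compares mean edema volume with the control group.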

[3] = Antioxidant activity assessed as superoxide radical scavenging activity by NBT method; type: functional
In short: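 Riboflavin-photogenerated superoxide was detected by NBT reduction (McCord–Fridovich). The mixture held EDTA 6.0 µM, NaCN 3 µg, riboflavin 2 µM, NBT 50 µM and test substance in methanol, in 58 mM phosphate pH 7.8, 3 mL final. A560 was read before and after illumination. IC50 was taken from the plot of concentration in µM against % inhibition.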

[4] = tested on: Radical scavenging activity; test: Antioxidant activity assessed as DPPH free radical scavenging activity; type: functional
In short: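 DPPH was used as a […] methanolic solution and mixed with a range of test concentrations. Mixtures stood in the dark for 50 min, then absorbance at 517 nm was read against a blank. Run in triplicate and averaged.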

[5] = tested on: Rattus norvegicus; test: Antiinflammatory activity against carrageenan-induced paw edema in Wistar rat at 25 mg/kg, po administered 1 hr before inflammation induction measured after 3 hrs of carrageenan challenge relative to control; type: functional; in short: as §1

SMILES | Activity [1] | IC50 [3] | IC50 [4] | inhibition in vivo at 200 mg/kg [2] | Activity [5]
COc1cc(/C=C/C(=O)OC[C@H]2O[C@@H](O[C@@H]3OC=C(C(=O)O)[C@H]4CC[C@](C)(O)[C@@H]34)[C@H](OC(=O)c3ccc(O)cc3)[C@@H](O)[C@@H]2O)ccc1O | inactive |  |  | 20% | 
COc1ccc(O)c(C(C)(C)C)c1.COc1ccc(O)cc1C(C)(C)C [BUTYLATED HYDROXYANISOLE] |  | 966 µM | 18 µM |  | 
C=C1[C@H]2[C@H](O[C@@H]3O[C@H](COC(=O)/C=C/c4ccc(O)c(O)c4)[C@@H](O)[C@H](O)[C@H]3OC(=O)c3ccc(O)cc3)OC=C(C(=O)O)[C@H]2C[C@@H]1O | inactive | 32 µM | 10.9 µM |  | 
C[C@]1(O)CC[C@@H]2C(C(=O)O)=CO[C@@H](O[C@@H]3O[C@H](COC(=O)/C=C/c4ccc(O)c(O)c4)[C@@H](O)[C@H](O)[C@H]3OC(=O)c3ccc(O)cc3)[C@@H]21 | inactive | 24.3 µM | 15.2 µM |  | 
O=C(OCC1=C[C@@H](O)[C@@H]2C=CO[C@@H](O[C@@H]3O[C@H](CO)[C@@H](O)[C@H](O)[C@H]3O)[C@H]12)c1ccc(O)cc1 | inactive |  |  |  | 
O=C([O-])Cc1ccccc1Nc1c(Cl)cccc1Cl.[Na+] [DICLOFENAC SODIUM] |  |  |  |  | 62%
C[C@H]1[C@H]2[C@H](O[C@@H]3O[C@H](COC(=O)/C=C/c4ccc(O)c(O)c4)[C@@H](O)[C@H](O)[C@H]3OC(=O)c3ccc(O)cc3)OC=C(C(=O)O)[C@H]2C[C@@H]1O | inactive | 31.9 µM | 11.4 µM |  | 
Cc1cc(C(C)(C)C)c(O)c(C(C)(C)C)c1 [BUTYLATED HYDROXYTOLUENE] |  | 381 µM | 19 µM |  | 

Continued, in another order:

Activity [1] | IC50 [3] | IC50 [4] | SMILES | inhibition in vivo at 200 mg/kg [2] | Activity [5]
inactive |  |  | C[C@H]1[C@H]2[C@H](O[C@@H]3O[C@H](CO)[C@@H](O)[C@H](O)[C@H]3OC(=O)c3ccc(O)cc3)OC=C(C(=O)O)[C@H]2C[C@@H]1O |  | 
inactive |  |  | C=C1[C@H]2[C@H](O[C@@H]3O[C@H](CO)[C@@H](O)[C@H](O)[C@H]3OC(=O)c3ccc(O)cc3)OC=C(C(=O)O)[C@H]2C[C@@H]1O |  | 
inactive |  |  | C[C@]1(O)CC[C@@H]2C(C(=O)O)=CO[C@@H](O[C@@H]3O[C@H](CO)[C@@H](O)[C@H](O)[C@H]3OC(=O)c3ccc(O)cc3)[C@@H]21 |  | 
